Experimental data from ChEMBL document CHEMBL1138476 (J Med Chem, 2009).
≈ marks a conversion by molar mass, not a printed value. Calls of active or inactive are those of the source. The rule behind the calls is not given here.

How the values were obtained:
[1] = target: T1, Substance-K receptor (Homo sapiens) (UniProt P21452); assay: Inhibition of ligand binding in neurokinin 2 receptor; design: scale not given: the % may be the effect or the level left
T1 sequence (whole entry): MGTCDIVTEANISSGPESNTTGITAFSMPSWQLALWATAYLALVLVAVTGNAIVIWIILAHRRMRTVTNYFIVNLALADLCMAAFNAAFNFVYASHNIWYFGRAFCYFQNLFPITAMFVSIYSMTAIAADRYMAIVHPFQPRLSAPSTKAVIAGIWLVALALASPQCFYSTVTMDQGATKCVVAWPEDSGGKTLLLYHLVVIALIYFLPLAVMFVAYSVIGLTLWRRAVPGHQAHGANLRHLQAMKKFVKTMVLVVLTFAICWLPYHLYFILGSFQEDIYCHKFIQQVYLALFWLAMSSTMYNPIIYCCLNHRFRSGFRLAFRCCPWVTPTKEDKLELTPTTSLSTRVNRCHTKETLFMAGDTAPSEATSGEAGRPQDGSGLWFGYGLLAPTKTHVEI
In short: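 Screened at 10^-7 and 10^-5 M for binding inhibition, then taken to a dose–response on the human neurokinin 2 receptor. IC50 is based on two experiments.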

[2] = Plasma concentration in dog at 0.3 mg/kg after intravenous infusion for 30 mins; assay type: ADME, organism-based, Canis lupus familiaris; design: dose 0.3 mg/kg, route intravenous
Canis familiaris [3] = assay: Effect on respiratory function in spontaneously breathing mongrel dog assessed as change in intrapleural pressure at 5 mg/kg after intravenous infusion for 15 mins (RVb= 12.6+/-17.1 %); assay type: functional, Canis lupus familiaris
Rattus norvegicus [4] = assay: Effect on acute renal function in rat assessed as change in urine sodium level per 100 gm body weight at 30 mg/kg, po (RVb= 49.9+/-3.1 mg/dl); assay type: functional
Rattus norvegicus [5] = assay: Effect on acute renal function in rat assessed as change in glucose level in urine per 100 gm body weight at 30 mg/kg, po (RVb= 9.9+/-1.9 mg/dl); assay type: functional
Canis familiaris [6] = assay: Effect on respiratory function in spontaneously breathing mongrel dog assessed as change in tidal volume at 5 mg/kg after intravenous infusion for 15 mins (RVb= 2.2+/-4.3 %); assay type: functional, Canis lupus familiaris
Canis familiaris [7] = assay: Effect on respiratory function in spontaneously breathing mongrel dog assessed as change in minute volume at 5 mg/kg after intravenous infusion for 6 mins (RVb= -3.6+/-7.5 %); assay type: functional, Canis lupus familiaris
Canis familiaris [8] = assay: Effect on respiratory function in spontaneously breathing mongrel dog assessed as change in airway resistance at 5 mg/kg after intravenous infusion for 60 mins (RVb= 17.3+/-15.1 %); assay type: functional, Canis lupus familiaris
Canis familiaris [9] = assay: Effect on respiratory function in spontaneously breathing mongrel dog assessed as change in mean arterial pressure at 5 mg/kg after intravenous infusion for 15 mins (RVb= 2.1+/-1.5 %); assay type: functional, Canis lupus familiaris, Artery
Canis familiaris [10] = assay: Effect on respiratory function in spontaneously breathing mongrel dog assessed as change in heart rate at 5 mg/kg after intravenous infusion for 15 mins (RVb= -2.3+/-1.7 %); assay type: functional, Canis lupus familiaris
[11] = Plasma concentration in spontaneously breathing dog at 5 mg/kg, iv after 15 mins; assay type: ADME, organism-based, Canis lupus familiaris; design: dose 5 mg/kg, route intravenous
In short: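 Spontaneously breathing, barbiturate-anesthetized mongrel dogs (n = 4) infused iv at 5.0 mg/kg over 6 min. Total pooled plasma concentrations taken at 6, 15, 30 and 60 min.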

[12] = Lipophilicity log P of the compound; assay type: physicochemical; settings: octanol/water
[13] = target: T2, Corticotropin-releasing factor receptor 1 (Rattus norvegicus, UniProt P35353); assay: Displacement of [125I]Tyro-rat/human CRF from CRF1 receptor in rat cortical membrane by gamma counting; assay type: cell membranes
T2 sequence (P35353 whole entry): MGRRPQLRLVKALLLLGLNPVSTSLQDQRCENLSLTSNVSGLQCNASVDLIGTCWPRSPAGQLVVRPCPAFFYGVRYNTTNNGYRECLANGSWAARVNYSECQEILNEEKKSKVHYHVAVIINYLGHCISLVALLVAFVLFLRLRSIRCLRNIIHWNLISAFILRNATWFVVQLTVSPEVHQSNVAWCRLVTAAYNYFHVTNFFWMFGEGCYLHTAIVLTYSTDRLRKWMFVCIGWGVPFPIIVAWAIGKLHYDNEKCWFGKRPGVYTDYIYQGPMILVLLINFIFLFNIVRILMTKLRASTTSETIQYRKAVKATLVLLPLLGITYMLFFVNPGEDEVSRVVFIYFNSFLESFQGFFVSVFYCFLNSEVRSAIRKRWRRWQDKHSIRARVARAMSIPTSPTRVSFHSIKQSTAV
In short: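 Binding to CRF receptors in rat cortical homogenate.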

[14] = Cmax in Beagle dog at 1 mg/kg, po by cassette dosing; assay type: ADME, organism-based, Canis lupus familiaris; design: dose 1 mg/kg, route oral; settings: in vivo
Adenosine receptor A1 = target: T3, Adenosine receptor A1 (Rattus norvegicus, UniProt P25099); assay: Binding affinity to rat adenosine A1 receptor expressed in CHO cells; assay type: cell-based
T3 sequence (P25099 whole entry): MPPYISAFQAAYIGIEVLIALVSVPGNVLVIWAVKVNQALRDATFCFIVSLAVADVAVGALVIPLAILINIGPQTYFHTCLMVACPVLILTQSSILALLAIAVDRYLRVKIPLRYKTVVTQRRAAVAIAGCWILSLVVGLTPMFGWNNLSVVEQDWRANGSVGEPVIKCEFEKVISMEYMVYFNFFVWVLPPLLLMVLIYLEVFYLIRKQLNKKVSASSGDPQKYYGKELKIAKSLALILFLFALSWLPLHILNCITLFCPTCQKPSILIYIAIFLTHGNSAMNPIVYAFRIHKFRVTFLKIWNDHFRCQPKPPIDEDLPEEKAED
In short: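 Cloned rat adenosine A1 receptor transfected into CHO cells, part of a contracted screen.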

[15] = Solubility in acetone; assay type: physicochemical
Rattus norvegicus [16] = assay: Anxiolytic activity in rat assessed as increase in time spent on open arm at 30 mg/kg, po by elevated plus-maze test; assay type: functional, organism-based; design: dose 30 mg/kg
In short: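 Rat elevated plus maze: percent of test time spent in the open arms. Oral dosing in 0.25% Methocel 60 min before testing; n = 12 per dose, mean ± SEM. Analysed by ANOVA followed by Fisher's LSD comparisons against vehicle.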

Rattus norvegicus [17] = assay: Ex vivo receptor occupancy of CRF receptor in rat brain at 30 mg/kg, po by [125I]sauvagine binding and autoradiography relative to control; assay type: functional
In short: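 Rats were given 0.3, 1, 3, 10 or 30 mg/kg po in 0.25% Methocel 60 min before sacrifice. Brains were removed, sectioned and frozen at −80 °C. Ex vivo CRF receptor binding gave occupancy relative to vehicle-treated rats, reported as mean ± SEM.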

[18] = Volume of distribution at steady state in rat at 1 mg/kg, iv and 5 mg/kg, po; assay type: ADME, organism-based; settings: in vivo, read-out: Vdss
In short: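 Rats (n = 3) dosed iv at 1 mg/kg in 10% DMAC, 70% propylene glycol and deionized water, and orally at 5 mg/kg in 0.5% methylcellulose.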

[19] = Cmax in rat at 5 mg/kg, po; assay type: ADME, organism-based; design: dose 5 mg/kg, route oral; settings: in vivo
In short: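 Rats (n = 3) received 1 mg/kg iv in 10% DMAC, 70% propylene glycol and deionized water, or 5 mg/kg orally in 0.5% methylcellulose.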

Canis familiaris [20] = assay: Cardiovascular activity in mechanically ventilated mongrel dog at assessed as increase in contractility at 3 mg/kg to 5 mg/kg, iv by dose escalation study

- Activity [1]: 80%
- concentration at 0.5 h [2]: 150 nM
- concentration at 0.25 h [11]: 835 nM
- logP [12]: 4.32
- IC50 [13]: 6.1 nM
- Cmax [14]: 301 nM
- Ki (Adenosine receptor A1): 2660 nM
- solubility [15]: 460 mg/mL (≈ 1350 mM)
- Vd [18]: 14.9 L/kg
- Cmax [19]: 1260 nM
Structure (SMILES): CC[C@@H](C)Nc1nc(C)nc2c(-c3ccc(OC)nc3C)c(C)nn12 [PEXACERFONT]
- Activity (Canis familiaris [3]): 6.5%
- Activity (Rattus norvegicus [4]): 58.4 mg/dL
- Activity (Rattus norvegicus [5]): 4.4 mg/dL
- Activity (Canis familiaris [6]): 4.3%
- Activity (Canis familiaris [7]): 28.1%
- Activity (Canis familiaris [8]): -23.6%
- Activity (Canis familiaris [9]): 1.2%
- Activity (Canis familiaris [10]): -2.9%
- Activity (Rattus norvegicus [16]): Active
- Activity (Rattus norvegicus [17]): 85%
- Activity (Canis familiaris [20]): 200 mmHg/s
